Screening results deposited in PubChem by Sanford-Burnham Center for Chemical Genomics.
Apaf-1 act: activators of human Apaf-1 apoptosome | O14727 | Apaf-1 apoptosome caspase-3 activation, DEVD-Rh110 fluorescence; active compounds read low | activity change, negative = activation, % at 20 µM | actives 0.31% (n = 330,000) | AID 489031;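 active = activity change at or below -40% at 20 µM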
Target sequence (O14727 whole entry, looked up): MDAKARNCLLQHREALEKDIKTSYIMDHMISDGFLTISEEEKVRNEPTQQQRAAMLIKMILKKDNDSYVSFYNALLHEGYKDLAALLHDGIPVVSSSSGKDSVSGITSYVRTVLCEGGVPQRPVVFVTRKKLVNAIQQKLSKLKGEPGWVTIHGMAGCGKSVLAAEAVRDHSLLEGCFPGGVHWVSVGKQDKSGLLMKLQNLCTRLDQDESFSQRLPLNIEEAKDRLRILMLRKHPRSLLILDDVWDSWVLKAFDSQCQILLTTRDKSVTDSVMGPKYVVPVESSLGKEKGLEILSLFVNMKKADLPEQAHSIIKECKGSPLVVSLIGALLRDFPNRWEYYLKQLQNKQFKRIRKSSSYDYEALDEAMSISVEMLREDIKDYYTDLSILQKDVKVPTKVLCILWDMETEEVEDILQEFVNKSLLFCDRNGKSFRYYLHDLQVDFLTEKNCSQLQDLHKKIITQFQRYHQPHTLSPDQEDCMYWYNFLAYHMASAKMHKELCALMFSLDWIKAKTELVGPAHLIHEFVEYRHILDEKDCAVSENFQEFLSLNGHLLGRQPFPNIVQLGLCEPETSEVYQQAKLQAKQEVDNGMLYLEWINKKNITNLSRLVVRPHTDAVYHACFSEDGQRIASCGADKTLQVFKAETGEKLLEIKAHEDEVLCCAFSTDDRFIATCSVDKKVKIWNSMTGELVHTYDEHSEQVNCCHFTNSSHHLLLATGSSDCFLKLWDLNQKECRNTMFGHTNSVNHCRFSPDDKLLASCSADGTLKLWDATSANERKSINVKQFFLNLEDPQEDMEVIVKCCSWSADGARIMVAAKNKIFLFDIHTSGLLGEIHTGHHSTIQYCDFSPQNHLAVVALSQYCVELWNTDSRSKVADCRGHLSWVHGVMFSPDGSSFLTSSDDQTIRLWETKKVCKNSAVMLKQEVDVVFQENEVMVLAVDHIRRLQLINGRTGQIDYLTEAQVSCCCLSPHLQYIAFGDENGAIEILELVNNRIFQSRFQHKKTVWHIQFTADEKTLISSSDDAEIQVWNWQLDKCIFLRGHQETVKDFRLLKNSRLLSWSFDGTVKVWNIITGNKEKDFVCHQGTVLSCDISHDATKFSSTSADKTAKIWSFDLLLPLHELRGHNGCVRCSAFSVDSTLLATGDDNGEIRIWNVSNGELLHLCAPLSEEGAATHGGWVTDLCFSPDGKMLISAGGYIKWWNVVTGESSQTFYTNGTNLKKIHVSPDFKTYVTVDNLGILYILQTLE
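Assay system – biochemical Apaf-1 apoptosome reconstitution · Medium – 20 mM HEPES buffer, pH 7.5, containing CHAPS and BSA · Incubation – 30 min preincubation, 50 min reaction, room temperature · Measured by – Caspase-3-released Rh110 fluorescence, 540 nm emission, 480 nm excitation · Read-out – Caspase-3 cleavage activity downstream of Apaf-1 activation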
Rh110 interf act: interferes with Rh110 fluorescence, flagging false Apaf-1 activators; shares compounds with Apaf-1 act; Rh110 fluorescence interference, quenched caspase reaction, Ex480/Em540; fluorescence interference (activity change), % at 20 µM, hits read low; 980 tested, under 10 active;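 active = mean activity change at or below -40% when tested at 20 µM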
Apaf-1 act conf2: confirmation of human Apaf-1 activators. reconstituted apoptosome caspase-3 activity, DEVD-Rh110 fluorescence; active compounds read low. actives 5% (n = 980). shares compounds with Apaf-1 act. activity change, negative = activation, % at 20 µM;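 active = mean activity change at or below -40%, meaning activation of 40% or more, at 20 µM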
Apaf1 act interf: shows fluorescence interference in the Apaf-1 activator assay format; fluorescence interference counterscreen; EC50, µM; shares compounds with Apaf-1 act; 55 tested, under 10 active; call rule not given here
Each line names hits and unclear results; the compound was inactive in the other large screens (follow-up assays come after a bar, where shown). Only a sample is shown.

CCOC(=O)C1CCCN(C2=C(NS(=O)(=O)c3ccc(Br)cc3)C(=O)c3ccccc3C2=O)C1 (centres undefined)	none | Apaf1 act interf inactive
C[C@H](NC(=O)N1CCn2c1nc1ccccc12)C(=O)NC1CCCCC1	Apaf-1 act -168 | Rh110 interf act inactive | Apaf-1 act conf2 inactive
CCN(CC)CCNC(=O)c1ccc2c(c1NCCO)C(=O)c1ccccc1C2=O	none
CCCCCCCNC(=O)C1(CC2CC(c3cccc(Br)c3)=NO2)CCNCC1 (centres undefined)	none
CC[C@@H](C)[C@@H]1CN([C@@H](C)CN2CCC[C@H]2CN2C(N)=NC[C@@H]2Cc2ccccc2)C(=N)N1CCCC1CCCC1	none
COc1ccc(C2C(C#N)=C(N)OC(C(C)(C)C)=C2C#N)cc1OC (centres undefined)	Apaf-1 act -51 | Rh110 interf act inactive | Apaf-1 act conf2 inactive
CCc1ccccc1OC[C@@H](O)CN[C@H]1CCCc2ccccc21	none
CCC[C@@H](CN1CCC[C@H]1CN1C(N)=NC[C@H]1CC(C)C)N1C[C@@H](Cc2ccccc2)N(CCc2ccc(Cl)c(Cl)c2)C1=N	none
Fc1ccc(C2=NOC(c3nnc(-c4ccccc4)o3)C2)cc1 (centres undefined)	Apaf-1 act -461 | Rh110 interf act inactive | Apaf-1 act conf2 inactive
CC1(C(=O)Nc2cccc3ccccc23)CC1(Br)Br (centres undefined)	none
NC(=NCCc1c[nH]c2ccccc12)NS(=O)(=O)c1ccc(F)cc1	Apaf-1 act -45.7 | Rh110 interf act inactive | Apaf-1 act conf2 inactive
COc1ccc(Nc2ccc(OC)cc2)cc1	none
Cc1ccc2cc(C(c3nnnn3CC3CCCO3)N3CCc4ccccc4C3)c(=O)[nH]c2c1 (centres undefined)	none
COc1cc(C)c(NC(=O)COc2ccc3c(c2)CCC3)cc1OC	Apaf-1 act -284 | Rh110 interf act inactive | Apaf-1 act conf2 inactive
CCN(CC)S(=O)(=O)c1ccc(/C=C/C(=O)OCC#N)cc1	Apaf-1 act -82.4 | Rh110 interf act inactive | Apaf-1 act conf2 inactive
O=C(O)c1ccc(S(=O)(=O)/N=C2\C=C(Nc3ccccc3F)C(=O)c3ccccc32)cc1	none
N#Cc1c(N2CCCCC2)nc(N)c2c(N)nc3c(c12)CC(c1ccccc1)O3 (centres undefined)	none
O=C(Nc1ccc(OC(F)F)c(Cl)c1)[C@@H]1CCCN1C(=O)c1cccs1	none
COc1ccc(OC)c2c1sc(=NC(=O)C(C)(C)C)n2C	Apaf-1 act -370.3 | Rh110 interf act inactive | Apaf-1 act conf2 inactive
Cc1cc2cc(CNC(=O)Nc3ccc(Cl)c(Cl)c3)ccc2n1C	none
COc1cc2c(C#N)c(N3CCCC3)nc(N)c2c(N)n1	none
CC(=O)c1cccc(NC(=O)CSc2ccc(-c3ccco3)nn2)c1	none
Nc1ccc(N2CCCCC2)c2nonc12	none
CC(NC(=O)Nc1ccc(F)cc1)c1ccc2c(c1)OCO2 (centres undefined)	Apaf-1 act -71 | Rh110 interf act inactive | Apaf-1 act conf2 inactive
CCCCCc1cc(=O)oc2c(C(CCN3CCCC(C)C3)c3ccc(N(C)C)cc3)c(OC)cc(OC)c12 (centres undefined)	none
NC(=O)OCC(COC(N)=O)c1ccccc1	none
O=C(Nc1cccc(-n2cnnn2)c1)c1ccc(C(F)(F)F)cc1	Apaf-1 act -67 | Rh110 interf act inactive | Apaf-1 act conf2 inactive
CN(C)c1cccc2cccc(N(C)C)c12	none
Oc1ccc(NCc2ccccc2OCc2ccccc2)cc1	none
Cc1ccc2c(c1)c(=O)c1c3n2CCN(C(=O)CCl)C3CC1 (centres undefined)	none
Cc1cc(C)nc(NS(=O)(=O)c2ccc(N)cc2)n1	none
CCCCc1ccc(NC(=O)c2ccc(NS(C)(=O)=O)cc2)cc1	Apaf-1 act -102.4 | Rh110 interf act inactive | Apaf-1 act conf2 inactive
Cc1ccc2nc(N(CCCN(C)C)C(=O)c3ccc(S(=O)(=O)N4CCc5ccccc5C4)cc3)sc2c1	none
CCN(CC)CCOC(=O)c1ccc(N/C=C(/C#N)c2nc(-c3cc4ccccc4oc3=O)cs2)cc1	none
COc1ccc(N=C2C(=Nc3ccc(OC)cc3)N(c3ccc(OC)cc3)C(=S)N2c2ccccc2)cc1	none
CCOC(=O)N1CCN(C(=O)c2cccc(S(=O)(=O)Nc3ccc(OC)cc3)c2)CC1	none
CCCC(=O)OC1CC(C)N(C(=O)c2ccccc2)c2ccc(C)cc21 (centres undefined)	Apaf-1 act -66.8 | Rh110 interf act inactive | Apaf-1 act conf2 inactive
O=C(CCN1CCOCC1)N1CCCC(Nc2ccc(F)cc2)C1 (centres undefined)	Apaf-1 act -56.3 | Rh110 interf act inactive | Apaf-1 act conf2 inactive
COc1ccc(C(=O)NCC(=O)OCc2ccc([N+](=O)[O-])cc2)cc1	Apaf-1 act -70 | Rh110 interf act inactive | Apaf-1 act conf2 inactive
Cc1cn([C@H]2C[C@H](N=[N+]=[N-])[C@@H](CO)O2)c(=O)[nH]c1=O	Apaf-1 act -43 | Rh110 interf act inactive | Apaf-1 act conf2 inactive
C#CCOCCOCCOCCNc1nc(N2CCN(C(=O)CCCCCCCCCCNC(=O)[C@H](CCCCN)n3cc(CCO)nn3)CC2)nc(N2CCN(C(=O)CCCCCCCCCCNC(=O)[C@H](CCCN=C(N)N)n3cc(C[C@@H](C)CC)nn3)CC2)n1	none
COc1ccc(N2CCN(Cc3nc4ccccc4n3C)CC2)cc1	Apaf-1 act -108.3 | Rh110 interf act inactive | Apaf-1 act conf2 inactive
CS(=O)(=O)c1nc(-c2ccc(Br)cc2)cc(-c2ccccc2)c1C#N	none
COc1ccccc1C(CNC(=O)CNC(=O)c1ccccc1Cl)N1CCCC1 (centres undefined)	none
COC(=O)C1=C(C)N(Cc2ccccc2)C(=NCCc2c[nH]c3ccccc23)N[C@H]1c1cccc(F)c1	none
C=C(C)C(=O)Nc1cccc(C2=NOC3(C2)C[C@H](C(N)=O)N(C(=O)c2ccccc2C(=O)c2ccccc2)C3)c1 (some centres undefined)	Apaf-1 act -270 | Rh110 interf act inactive | Apaf-1 act conf2 -125 | Apaf1 act interf inactive
CCOC(=O)C1CCN(C(=O)c2ccc3c(c2)NC(=O)/C(=C\c2cccc(C)c2)S3)CC1	none
CN(C)CCn1c2c(c(SCC(=O)Nc3ccc4c(c3)OCCO4)nc1=O)CCCC2	Apaf-1 act -62.2 | Rh110 interf act inactive | Apaf-1 act conf2 inactive
CN1CCN(c2cc(N3CCN(C(=O)c4ccco4)CC3)c3c4c(onc24)-c2ccccc2C3=O)CC1	none
c1csc(-c2nc3c4ccccc4c4ccccc4c3[nH]2)c1	none
CCN1/C(=C/c2ccc3cc(C)ccc3[n+]2CC)Sc2ccc3sccc3c21	none
CCCCN=Cc1c(C)[nH]n(-c2ccccc2)c1=S	Apaf-1 act -80.0 | Rh110 interf act inactive | Apaf-1 act conf2 inactive
CN(C)c1cccc2c1c(NC(=O)Nc1ccccc1)nn2C	none
C=C(C)C(=O)Nc1cccc(C2=NOC3(C2)C[C@H](C(N)=O)N(C(=O)COc2ccc(Cl)cc2)C3)c1 (some centres undefined)	Apaf-1 act -344.1 | Rh110 interf act inactive | Apaf-1 act conf2 -126.9 | Apaf1 act interf inactive
Cc1ccc(C=Nc2ccc(N(C)C)cc2)o1	none
COc1ccccc1N1C(C)=CC(=C(C#N)c2nc3ccccc3s2)C=C1C	none
COC(=O)CCC(=O)OC1(C)C(=O)C=C2C=C(C3CC3)N(CC3CC3)C=C2C1=O (centres undefined)	none
COc1cc2cc(NC(C)=O)cc(NCc3ccccc3)c2cc1OC	none
